In the library only some 2.3% were active in any assay of this set; here they are far more common.
CSN inh: blocks human CSN-mediated cullin deneddylation | Q92905 | Purified CSN, SCF-Nedd8-OG deneddylation, fluorescence polarization | inhibition, % at 12.5 µM | actives 0.38% (n = 360,000);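 active = pattern-corrected inhibition above about 35%, with an unprinted fluorescence ratio check between 0.5 and 1.5, limit read from the data, passing the limit was not always enough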
Target sequence (Q92905 whole entry, looked up, one chain of several): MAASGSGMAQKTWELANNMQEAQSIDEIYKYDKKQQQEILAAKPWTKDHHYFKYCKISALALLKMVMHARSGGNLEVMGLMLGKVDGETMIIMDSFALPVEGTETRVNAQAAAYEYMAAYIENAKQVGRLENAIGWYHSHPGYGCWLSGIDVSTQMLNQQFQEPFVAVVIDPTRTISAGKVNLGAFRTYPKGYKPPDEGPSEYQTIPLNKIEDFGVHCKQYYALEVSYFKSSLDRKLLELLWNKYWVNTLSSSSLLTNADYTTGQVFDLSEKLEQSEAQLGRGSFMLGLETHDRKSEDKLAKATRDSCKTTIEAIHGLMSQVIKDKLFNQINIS
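Assay system: HEK293T-derived human Csn5 enzyme; quantity: 0.24 nM enzyme; medium: Tris/NaCl/DTT buffer, pH 7.5; also added: substrate SCFSkp2-Nedd8OG, 10 nM; doses: 12.5 µM compound; schedule: 90 min reaction at room temperature; signal: FP; read-out: % inhibition of substrate cleavage by Csn5; benchmarks: substrate-only high control, full reaction low control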
HNF4A DNA FP: change in binding of human HNF4 alpha to DNA; activity change, % at 10 µM; actives 0.3% (n = 360,000); HNF4a-FITC DNA binding, fluorescence polarization, 1 h; P41235; in the data active = activity change above about 30%, passing the limit was not always enough
Myeloid diff MLP: compounds promoting myeloid differentiation | calls only at 10 µM | ER-HoxA9 myeloid progenitors, lysozyme-GFP differentiation, flow cytometry | actives 1% (n = 360,000);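 active = normalized GFP-positive differentiation at or above the plate's own cutoff, the solvent-only control mean plus 3 SD; inconclusive = no clear call, values can overlap the other calls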;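 also: cells exposed to compound for four days before flow analysis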
TPT1 inh: C. albicans TPT1 enzyme inhibition; recombinant caTPT1, FP RNA substrate dephosphorylation; inhibition, % at 5 µM; actives 0.81% (n = 300,000);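 active = inhibition above the mean of all tested compounds plus 3 SD, set per screening campaign, cut at about 24% in these data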
Rpn11 inh: blocks the human proteasome subunit Rpn11; O00487; human 26S proteasome, Ub4-pepOG fluorescence polarization; 20S core pre-blocked with epoxomicin; inhibition, % at 20 µM; actives 0.59% (n = 360,000);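 active = inhibition at 20 µM, scaled to each plate's controls, above about 33%, limit read from the data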
Target sequence (O00487 whole entry, looked up): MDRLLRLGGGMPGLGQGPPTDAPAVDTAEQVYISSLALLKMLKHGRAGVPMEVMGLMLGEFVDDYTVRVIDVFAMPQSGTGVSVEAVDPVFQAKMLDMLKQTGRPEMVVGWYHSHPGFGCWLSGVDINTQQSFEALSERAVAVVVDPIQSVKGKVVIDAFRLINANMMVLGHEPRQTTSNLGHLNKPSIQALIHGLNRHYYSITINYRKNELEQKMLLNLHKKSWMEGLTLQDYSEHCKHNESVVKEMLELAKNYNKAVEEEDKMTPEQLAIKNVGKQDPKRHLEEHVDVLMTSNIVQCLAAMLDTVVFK
Rpn11 confirm: Rpn11 inhibition confirmation, single concentration; shares compounds with Rpn11 inh; purified human 26S proteasome, Ub4-pepOG fluorescence polarization; proteasome pretreated with epoxomicin; inhibition, % at 20 µM; actives 29% (n = 1,900); AID 602318
MMP-2 inh: blocks human MMP-2, flagging nonselective RPN11 hits. shares compounds with Rpn11 inh. recombinant MMP-2, FRET peptide cleavage fluorescence. inhibition, % at 20 µM. actives 4% (n = 1,900). AID 602330;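 also: human MMP-2 activated beforehand with APMA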
Thrombin inh: counter-screen for RPN11 inhibitors: inhibition of bovine thrombin; inhibition, % at 20 µM; actives 13% (n = 1,900); shares compounds with Rpn11 inh; AID 602333; bovine thrombin cleavage of Ub4-pepOG, fluorescence polarization;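 active = mean inhibition at least 40% at 20 µM, or signal 3 deviations below plate average, so some actives read negative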
Large screens that a line does not name were inactive (follow-up assays come after a bar, where shown). Rule as the data show it, unless noted: active = inhibition above about 40%; inactive = the rest.

Cc1ccc(N=C2NC(=O)/C(=C/c3cccn3C)S2)cc1C	none
O=C(NCCCN1CCOCC1)c1ccc(Sc2ccccc2Cl)c([N+](=O)[O-])c1	none
COc1cc2c(cc1OC)C(C)N(CC(=O)Nc1ccc(S(=O)(=O)N3CCCC3)cc1)CC2 (stereo not drawn)	Rpn11 inh 53 | Rpn11 confirm inactive | MMP-2 inh inactive | Thrombin inh inactive
COc1ccc(NC(=O)C2CCN(S(=O)(=O)c3ccc(Cl)c(C(F)(F)F)c3)CC2)cn1	none (no result: TPT1 inh)
COC(=O)c1ccc(NC(=O)c2cc(-c3ccncc3)nc3ccccc23)cc1	none (no result: TPT1 inh)
CSc1sc(-c2nnc(SCC(=O)Nc3ccc(Cl)cc3)n2C)c2c1C=CCC2	Rpn11 inh 40 | Rpn11 confirm inactive | MMP-2 inh inactive | Thrombin inh inactive
O=C(NC1CCN(S(=O)(=O)c2cccc(Cl)c2)CC1)C1CCCCC1	none
Cc1ccc(CSc2sc(C(=O)c3ccccc3)c(N)c2C#N)cc1	Rpn11 inh 81 | Rpn11 confirm inactive | MMP-2 inh inactive | Thrombin inh inactive
CN1CCN(S(=O)(=O)c2ccc3c(c2)oc(=O)n3C)CC1	Rpn11 inh 61 (no result: Myeloid diff MLP) | Rpn11 confirm inactive | MMP-2 inh inactive | Thrombin inh inactive
O=C(CC1OC(=O)c2ccccc21)Nc1cc(Cl)ccc1N1CCCC1 (stereo not drawn)	Rpn11 inh 65 | Rpn11 confirm 62 | MMP-2 inh inactive | Thrombin inh inactive
CCN(CC)C(=O)CSc1nc(-c2cccs2)cc(-c2cccs2)c1C#N	none
COc1ccc(OC)c(-c2cc(C(=O)Nc3c(C)nn(Cc4ccccc4Cl)c3C)no2)c1	none
Cc1ccc(NC(=O)C2(C)CCN2Cc2cccc3c2OCO3)cc1O (stereo not drawn)	none (no result: TPT1 inh)
CCn1cc(C(=O)O)c(=O)c2cc(F)c(N/N=C/c3ccccc3[N+](=O)[O-])cc21	Rpn11 inh 100 | Rpn11 confirm inactive | MMP-2 inh inactive | Thrombin inh inactive
Cc1ccc2oc(=O)c3cc(C(=O)NCCCN4CCCCCC4)sc3c2c1	Rpn11 inh 56 | Rpn11 confirm inactive | MMP-2 inh inactive | Thrombin inh inactive
CCOC(=O)c1noc(C)c1C(=O)Nc1cccc(F)c1	Rpn11 inh 83 | Rpn11 confirm inactive | MMP-2 inh inactive | Thrombin inh inactive
Cc1ccc(S(=O)(=O)N2CCCC2C(=O)Nc2nc3ccccc3s2)cc1 (stereo not drawn)	Rpn11 inh 31 | Rpn11 confirm inactive | MMP-2 inh inactive | Thrombin inh inactive
Cc1ccc(C2CC(=O)C=C(Nc3ccc(Cl)cc3)C2)cc1 (stereo not drawn)	HNF4A DNA FP 35, Rpn11 inh 85 | Rpn11 confirm inactive | MMP-2 inh inactive | Thrombin inh inactive
COC(=O)CN1C(=O)CSc2ccc(S(=O)(=O)N3CCC(C)CC3)cc21	none (no result: TPT1 inh)
O=C(c1ccccc1Br)N(Cc1ccccc1)c1ccccc1	none
c1ccc(CNCc2ccco2)cc1	none
Cc1ccc(C)n1-c1ccc(C(=O)/C=C/N(C)C)cc1	Rpn11 inh 50 | Rpn11 confirm inactive | MMP-2 inh inactive | Thrombin inh inactive
CCc1nc2c(OCCOc3ccc(F)cc3)cccn2c1N(C)C(=O)CC(C)C	none (no result: TPT1 inh)
Cc1csc(=O)n1CC(=O)OCC(=O)NNC(=O)c1ccccc1	none
O=C(NCc1cccs1)c1ccc2sc([C@@H]3O[C@H](CO)[C@H](O)[C@H](O)[C@H]3O)nc2c1	none (no result: TPT1 inh)
O=C(CCN1C(=O)/C(=C/c2cccc(Br)c2)SC1=S)NNC(=O)c1cccnc1	none
N#CCC(=O)Nc1ccc(C(=O)OCC(=O)c2ccc3c(c2)NC(=O)CO3)cc1	Rpn11 inh 45 (no result: TPT1 inh) | Rpn11 confirm inactive | MMP-2 inh inactive | Thrombin inh inactive
Cn1c(=O)oc2cc(S(=O)(=O)N3CCN(c4ccc(F)cc4)CC3)ccc21	Rpn11 inh 44 | Rpn11 confirm inactive | MMP-2 inh inactive | Thrombin inh inactive
CCOC(=O)c1c(NC(=O)COC(=O)c2cc(OC)c(OC)cc2[N+](=O)[O-])sc(C)c1C	none
Cc1ccc(N=Cc2cccc(O)c2O)c(C)c1	none
Cc1cc(-c2csc(NC(=O)c3cccc(S(=O)(=O)N(C)C)c3)n2)c(C)n1-c1ccccc1	Rpn11 inh 37 | Rpn11 confirm inactive | MMP-2 inh inactive | Thrombin inh inactive
Cn1c(=O)oc2cc(S(=O)(=O)Nc3cccc4c3CCCC4)ccc21	Rpn11 inh 42 | Rpn11 confirm inactive | MMP-2 inh inactive | Thrombin inh inactive
COc1ccc(NC(=O)CCn2c(=S)[nH]c3ccccc3c2=O)cc1Cl	HNF4A DNA FP 42, Rpn11 inh 129 (no result: TPT1 inh) | Rpn11 confirm 63 | MMP-2 inh inactive | Thrombin inh inactive
Cc1ccccc1S(=O)(=O)N(C)C[C@H]1OCc2cnnn2CCCC(=O)N([C@@H](C)CO)C[C@H]1C	none (no result: TPT1 inh)
O=C(Nc1nc2ccc(S(=O)(=O)N3CCCCC3)cc2s1)c1cccnc1	Rpn11 inh 54 | Rpn11 confirm inactive | MMP-2 inh inactive | Thrombin inh inactive
O=S(=O)(c1ccc(Br)s1)N1CCN(c2ccccc2)CC1	HNF4A DNA FP 32, Rpn11 inh 52 | Rpn11 confirm inactive | MMP-2 inh inactive | Thrombin inh inactive
COc1ccc(NC(=O)c2nc(S(=O)(=O)Cc3cccc(C)c3)ncc2Cl)c(OC)c1	Myeloid diff MLP inconclusive, Rpn11 inh 41 | Rpn11 confirm inactive | MMP-2 inh inactive | Thrombin inh inactive
CCOC(=O)C1CCN(c2ncnc3c2cnn3-c2ccccc2)CC1	none
C[C@@H]1CCCCO[C@@H](CN(C)S(=O)(=O)c2cn(C)cn2)[C@@H](C)CN([C@H](C)CO)C(=O)c2cc(N(C)C)ccc2O1	none (no result: TPT1 inh)
Cc1c(C(=O)N(C)Cc2ccc(F)cc2)sc(=O)n1Cc1ccc(Cl)c(Cl)c1	none (no result: TPT1 inh)
COc1ccccc1NC(=O)CCN1C(=O)/C(=C\c2cc(OC)c(OC)c(OC)c2)SC1=S	none
O=C1OC(c2ccc(F)cc2)=C/C1=C\c1ccc(O)cc1	none
COc1ccc(CCNC(=O)Cn2nnc(C(=O)Nc3cc(C)ccc3C)c2N)cc1OC	none
NS(=O)(=O)c1ccc(NC(=S)NC(=O)c2ccco2)cc1	none
O=C1N/C(=N/Nc2ccccc2)S/C1=C\c1ccccc1	Rpn11 inh 66 | Rpn11 confirm inactive | MMP-2 inh inactive | Thrombin inh inactive
CN(C)CCOC(=O)NCC12CC3CC(CC(C3)C1)C2	none
COc1ccc(N(CC(=O)NCc2ccc3c(c2)OCO3)S(=O)(=O)c2ccccc2[N+](=O)[O-])c(OC)c1	Rpn11 inh 56 | Rpn11 confirm inactive | MMP-2 inh inactive | Thrombin inh inactive
NC(=O)CSc1nc2scc(-c3ccco3)c2c(=O)n1-c1ccccc1	none
CN(C)CCN(Cc1ccccc1)C(=O)c1[nH]c(C(F)(F)F)nc1-c1ccccc1	none (no result: TPT1 inh)
